An excerpt weighted towards active compounds, which were near 2.3% of everything screened.
MEKK2 WT-MEK5: modulators of MEK5 binding to wildtype MEKK2, primary screen, biochemical, multiplex bead flow cytometry, Alexa488-MEK5; Mitogen-activated protein kinase kinase kinase 2 (Homo sapiens), Q9Y2U5; Alexa488-MEK5 binding to MEKK2 WT; actives lie on both sides; binding response (% of control), % at 10 µM; 1.1% of 290,000 active; in the data active = binding response below about 67% or above about 130%
MEKK3 PB1 HTS: modulators of MEKK3-MEK5 PB1 binding, primary screen, biochemical, wildtype MEKK3, multiplex bead flow cytometry, Alexa488-MEK5. Mitogen-activated protein kinase kinase kinase 3 (Homo sapiens), Q99759. bead-based flow cytometry, Alexa488-MEK5 binding to MEKK3; actives lie on both sides; 0 = blocked by unlabeled MEK5, 100 = vehicle. binding response (% of control), % at 10 µM. 1.4% of 290,000 active. AID 1529, 2009;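 active = binding response more than 3 SD above or below the average of its plate-row segment, actives on both sides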;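 note: Alexa488 bead fluorescence after subtracting the streptavidin-only scavenger bead signal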
Target sequence (Q99759 whole entry, looked up): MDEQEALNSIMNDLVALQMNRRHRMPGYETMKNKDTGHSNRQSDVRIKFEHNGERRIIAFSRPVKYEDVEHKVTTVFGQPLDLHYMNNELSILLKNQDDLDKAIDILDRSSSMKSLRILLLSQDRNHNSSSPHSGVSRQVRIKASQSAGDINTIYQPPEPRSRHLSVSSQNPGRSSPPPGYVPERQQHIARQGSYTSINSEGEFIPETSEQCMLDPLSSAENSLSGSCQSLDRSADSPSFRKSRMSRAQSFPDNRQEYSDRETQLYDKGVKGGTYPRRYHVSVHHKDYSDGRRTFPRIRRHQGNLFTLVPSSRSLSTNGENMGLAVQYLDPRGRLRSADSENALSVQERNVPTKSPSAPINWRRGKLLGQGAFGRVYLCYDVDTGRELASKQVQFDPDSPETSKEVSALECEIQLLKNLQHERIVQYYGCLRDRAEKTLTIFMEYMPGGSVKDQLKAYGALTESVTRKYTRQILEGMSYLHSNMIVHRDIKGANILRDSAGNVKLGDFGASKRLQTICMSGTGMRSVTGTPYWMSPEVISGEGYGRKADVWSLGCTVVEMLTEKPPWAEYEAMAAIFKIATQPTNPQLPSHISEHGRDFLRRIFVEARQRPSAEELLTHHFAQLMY
Arr AP2 block: inhibitors of beta-arrestin/AP2 binding, primary screen, biochemical, GPCR trafficking, flow cytometry. beta-arrestin 1 C-terminal peptide binding to AP2 beta2-adaptin appendage (human). FITC-arrestin peptide / GST-AP2 beads; AP2 beta2 appendage carries R879A mutation. inhibition, % at 10 µM. 0.31% of 340,000 active;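 active = inhibition above a set limit, near 3 SD of compounds lacking own fluorescence, cut at about 54% in these data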;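 note: plate controls were DMSO wells for no effect and 5 µM unlabelled arrestin peptide for full effect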
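Material – GST-tagged AP2 beta2-adaptin appendage (R879A) on 4 µm glutathione beads · Probe or stimulus – fluorescein-tagged arrestin peptide at 50 nM final · Timing – 12 min plus 1 h, RT · Detection – bead flow cytometry, FITC channel · Read-out basis – inhibition as reduced fluorescein signal on beads, percent · Medium – PBS plus Tween 20 (0.05%) and BSA (0.1%)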
MEKK2 mut-MEK5: MEK5 binding signal on mutant MEKK2 PB1, primary screen, biochemical, multiplex bead flow cytometry, Alexa488-MEK5; percent response, % at 10 µM; Alexa488-MEK5 binding to MEKK2 mutant; 0.35% of 290,000 active; AID 1530, 2009; in the data active = percent response above about 24%, passing the limit was not always enough
MEKK2wt confirm: modulators of MEK5 binding to wildtype MEKK2, confirmation, biochemical, single concentration, multiplex bead flow cytometry. shares compounds with MEKK3 PB1 HTS. Alexa488-MEK5 binding to MEKK2 WT; actives lie on both sides. binding response (% of control), % at 10 µM. 2.4% of 5,900 active. AID 1892, 2009; in the data active = binding response below about 16% or above about 210%; inactive = in between
MEKK2mut-MEK5: mutant MEKK2 PB1-MEK5 binding signal retest – biochemical, single concentration, multiplex bead flow cytometry, confirmation; shares compounds with MEKK3 PB1 HTS; Alexa488-MEK5 binding to MEKK2 mutant; percent response, % at 10 µM; 2% of 5,900 active; AID 1893, 2009; in the data active = percent response mostly above about 71%, no sharp cut-off; inactive = mostly below about 38%;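 note: higher means compound restores mutant binding toward wildtype level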
MEKK3-MEK5 inh: MEKK3 wild-type PB1 binding to MEK5, inhibitors, confirmation, biochemical, bead multiplex flow cytometry, single concentration, wildtype | shares compounds with MEKK3 PB1 HTS | Alexa488-MEK5 binding to MEKK3; hits give low values | binding response (% of control), % at 10 µM | 1.8% of 5,900 active | AID 1894, 2009;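 active = binding response below 72% of control, or above a set upper limit, though filed actives all read lower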;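 note: 100% = DMSO only wells and 0% = binding blocked by excess unlabeled MEK5; lower values mean stronger disruption of MEK5 binding to MEKK3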
* marks the source's active call; other numbers are inactive results; · = not tested or not shown; [ ] = another dose, or the depositor's remark.

SMILES	MEKK2 WT-MEK5	MEKK3 PB1 HTS	Arr AP2 block	MEKK2 mut-MEK5	MEKK2wt confirm	MEKK2mut-MEK5	MEKK3-MEK5 inh
COc1ccc(-c2noc(CCC(=O)Nc3ccc(C)c(C)c3)n2)cc1	-7.0*[inhibitor]	0.0*[inhibitor]	26	-22	106	1	100
Cc1cc(=O)n2ccsc2n1	106	106	5	3	·	·	·
N#C/C(C(N)=O)=C1/SC=C(c2ccccc2)N1c1ccccc1	96	107	10	20	·	·	·
COC(=O)CNC(=O)C1(C)C=CCN1C(=O)c1ccccc1 (stereo not given)	98	99	12	1	·	·	·
O=C(c1cnn2c(C(F)(F)F)cc(-c3ccc(Br)cc3)nc12)N1CCOCC1	104	104	0	3	·	·	·
O=C(CN(c1ccccc1)S(=O)(=O)c1ccccc1)Nc1ccc(F)cc1	107	104	-1	3	·	·	·
Cc1ccc(NC(=O)CSc2nc3ccccc3c(=O)n2CCCN2CCCCC2)cc1C	149*	101	3	4	142	22	108
O=c1sc2ccccc2c(=O)n1Cc1ccccc1F	125	139*	3	6	105	4	104
COc1ccc(CNc2nc3c(c(=O)[nH]c(=O)n3C)n2CCCc2ccccc2)cc1	100	98	5	4	·	·	·
CCOC(=O)Cc1csc(NC(=O)c2cccc(OC)c2)n1	115	108	10	6	·	·	·
Cc1ccc(-c2ccc(SCC(=O)N3CCN(c4ccccc4)CC3)nn2)cc1	105	138*	-9	1	105	-3	102
Oc1ccc(Oc2ccc(Oc3ccc(O)cc3)cc2)cc1	102	103	18	5	·	·	·
CCOC(=O)c1c(C)[nH]c(=S)c(C#N)c1-c1ccc(OC)cc1	108	122*	4	5	98	0	101
CC(C)NCC(O)COc1ccc2c(c1)CCC2 (stereo not given)	108	140*	-1	1	95	-3	90
N#C/C(=N\Nc1ccc(Cl)c(Cl)c1)C(=O)C1CC1	45*[inhibitor]	45*[inhibitor]	13	-8	94	-2	99
Cc1ccc2nc(-c3ccc(NC(=S)NC4CC(C)(C)NC(C)(C)C4)cc3)sc2c1	235*	107	22	74*	218*	90*	92
O=C(Cn1nc(CNc2ccc(Cl)cc2)[n+]2c1CCCCC2)c1ccc(Br)cc1	120	99	29	0	·	·	·
CCCCC1=CC2=C(c3ccco3)C(=O)C(C)(OC(=O)c3ccc(OC)cc3)C(=O)C2=CN1c1ccc(OC)cc1 (stereo not given)	127	111	8	2	·	·	·
CCCN1C(=O)/C(=C2/C=Cc3ccccc3N2CC)SC1=S	102	107	7	0	·	·	·
CCOC(=O)CSc1cc(=O)n(CC)c2ccccc12	123	129*	8	8	100	3	103
COc1ccc(C(O)(C(=O)NNc2ccc(C)cc2)c2cccs2)cc1 (stereo not given)	115	122*	0	5	101	-1	106
C=CCNC(=O)Cc1ccc(S(=O)(=O)N2CCOCC2)s1	·	·	0	·	·	·	·
CCOc1ccccc1NC(=O)C(OC(=O)c1ccccc1O)c1ccccc1 (stereo not given)	93	97	1	-1	·	·	·
O=C(CN1C(=O)c2cccc([N+](=O)[O-])c2C1=O)N1CCN(c2ccc(F)cc2)CC1	53	47*[inhibitor]	7	-17	102	5	106
CCOC(=O)c1ccc(NC(=S)Nc2ccccc2)cc1	93	64*[inhibitor]	3	1	97	-1	101
SMILES	MEKK2 WT-MEK5	MEKK3 PB1 HTS	Arr AP2 block	MEKK2 mut-MEK5	MEKK2wt confirm	MEKK2mut-MEK5	MEKK3-MEK5 inh
O=C(CC12CC3CC(CC(C3)C1)C2)Nc1nncs1	97	101	-1	-4	·	·	·
N#CN1CCC(NS(=O)(=O)c2ccc(C(F)(F)F)cc2)CC1	·	·	-2	·	·	·	·
Cc1ccc(C)c(S(=O)(=O)NCc2ccncc2)c1	128	137*	-3	11	89	-9	97
Cc1ccc(C)c2c1cc(C)c1nnc(SCC(=O)c3cccs3)n12	112	148*	-3	4	99	-6	97
CC1(C)CC(=O)C(C=NCCN2CCN(C(=S)Nc3ccccc3)CC2)=C(O)C1	3.0*[inhibitor]	3.0*[inhibitor]	4	-14	102	5	103
CCCCC(=O)NNC(=O)N1c2ccccc2Sc2ccccc21	106	113	2	10	·	·	·
O=C(/C=C/c1ccc(N2CCC(c3ccccc3)=N2)cc1)c1ccccc1	·	78	·	281*	94	-50	78
NC(=O)c1ccc(NC(=O)COC(=O)CNC(=O)c2sc3ccccc3c2Cl)cc1	·	·	-39	·	·	·	·
Cc1ccc(Cc2c(C)nc3nc(SCC(=O)NCc4ccco4)nn3c2C)cc1	129	122*	23	6	100	3	106
O=C(c1ccccc1)c1n[nH]c(-c2ccccc2)cc1=O	95	97	-18	-2	·	·	·
COc1cccc(NC(=O)CSc2nnc(-c3ccc(C)cc3)o2)c1	84	82*[inhibitor]	3	-6	104	3	102
O=C(c1cc(COc2c(F)cccc2F)on1)N1CCC(c2ccccc2Cl)C1 (stereo not given)	51	49*[inhibitor]	-4	-35	96	-5	100
COC(=O)c1ccc(C)c(-n2c(C)cc(C=O)c2C)c1	112	150*	15	0	97	1	95
Cc1ccc(C)c(-c2nc3ccc(N)cc3[nH]2)c1	33*[inhibitor]	108	-8	13	104	7	105
CSCC[C@H](NC(=O)C1CCCC1)c1nc2ccccc2[nH]1	68	69*[inhibitor]	1	-16	108	5	104
CC(C)CC1NC(=O)N(CCCCN2C(=O)c3ccccc3C2=O)C1=O (stereo not given)	121	135*	37	4	107	9	109
